Assay results published in ChEMBL document CHEMBL1129597, “2-[2'-(Dimethylamino)ethyl]-1,2-dihydro- 3H-dibenz[de,h]isoquinoline-1,3-diones with substituents at positions 4, 8, 9, 10, and 11. Synthesis, antitumor activity, and quantitative structure-activity relationships” (J Med Chem, 1996).

Tests used:
WiDr [1] = assay: Activity against human colon carcinoma multi drug resistant (MDR)-WiDr cell line.; assay type: functional, cell-based
Rattus norvegicus = species on record: Rattus norvegicus; assay: Cardiotoxicity measured by the ATP/protein ratio compared with untreated controls using neonatal rat heart myocyte assay.; assay type: functional; set-up: Cardiotoxicity: unit not given here
Procedure, shortened: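 Neonatal rat heart myocytes exposed to drug for 1 h. The ATP/protein ratio was measured versus untreated control myocytes. IC50 is the concentration reducing this ratio to 50% of control.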

UACC-375 = assay: Antitumor activity against human melanoma UACC375 cell line.; assay type: functional, cell-based
Procedure, shortened: (§1)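 Cultured human tumor cells (melanoma UACC375, ovarian OVCAR3) under continuous drug exposure. Growth was read by sulforhodamine or MTT assay. Five concentrations per analogue, six determinations per concentration. IC50 values were derived from these.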

A549 = assay: Activity against A549 cancer cell line.; assay type: functional, cell-based; settings: Homo sapiens
L1210 [2] = assay: Antitumor activity against sensitive L1210 murine leukemia cell lines.; assay type: functional, cell-based; settings: Mus musculus
Procedure, shortened: (§2)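 Murine L1210 leukemia cells, sensitive or MDR subline, in culture. Continuous drug exposure during MTT assay. Five concentrations per analogue, six determinations per concentration. The IC50 was derived.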

OVCAR-3 [3] = assay: Antitumor activity against human ovarian OVCAR-3 cell lines.; assay type: functional, cell-based; procedure, shortened: as §1
MCF7 [4] = assay: Antitumor activity against human mammary carcinoma doxorubicin-resistant […] breast cell line.; assay type: functional, cell-based
MCF7 [5] = assay: Antitumor activity against human mammary carcinoma mitoxantrone-resistant […] breast cell line.; assay type: functional, cell-based
[6] = The quotient of the IC50 in the myocytes divided by the mean IC50 in the three cell lines; assay type: functional
Procedure, shortened: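 Calculated index: the myocyte IC50 divided by the mean IC50 across three tumor lines (sensitive L1210, melanoma UACC375, ovarian OVCAR3).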

L1210 [7] = assay: Antitumor activity against murine leukemia L1210 cell line.; assay type: functional, cell-based; settings: Mus musculus; procedure, shortened: as §2
MCF7 [8] = assay: Antitumor activity against human mammary carcinoma sensitive […] breast cell line.; assay type: functional, cell-based
WiDr [9] = assay: Activity against human colon carcinoma sensitive WiDr cell line.; assay type: functional, cell-based
L1210 [10] = assay: Compound was tested for antitumor activity against Murine leukemia cell line (L1210).; assay type: functional, cell-based; settings: Mus musculus; procedure, shortened: as §2
MCF7 [11] = assay: Compound was tested for antitumor activity against Human mammary carcinoma sensitive cell line ([…] breast).; assay type: functional, cell-based
MCF7 [12] = assay: Compound was tested for antitumor activity against Human mammary carcinoma Doxorubicin resistant […] breast cell line.; assay type: functional, cell-based
WiDr [13] = assay: The compound tested for activity againstHuman colon carcinoma sensitive WiDr cell line.; assay type: functional, cell-based; settings: Homo sapiens
[14] = (§3) Percent increase in life span when given at a dose in P388 leukemia cells of mice; assay type: functional
Procedure, shortened: (§4)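 P388 leukemia in mice, standard NCI protocol: 10^6 leukemia cells given ip; compound given ip in equal doses on days 1, 5 and 9. Highest dose used was 10% below the LD10 for acute toxicity in that mouse species. %ILS = 100 × (treated life span − control life span)/control life span, reported at the highest nontoxic dose.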

Mus musculus [15] = species on record: Mus musculus; assay: as §3; assay type: functional; procedure, shortened: as §4
OVCAR-3 [16] = assay: Compound was tested for antitumor activity against. Human ovarian (OVCAR-3) cell lines.; assay type: functional, cell-based
WiDr (Homo sapiens) = assay: Compound was tested for antitumor activity against The compound tested for activity against Human colon carcinoma sensitive WiDr cell line.
WiDr [17] = assay: Compound was tested for antitumor activity against The compound tested for activity against Human colon carcinoma, Multi Drug resistant(MDR) WiDr - cell line.; assay type: functional, cell-based
Mus musculus [18] = species on record: Mus musculus; assay: Percent increase in life span when given at a dose in P388 leukemia cells of mice (Positive control for compounds 15,34 and amonafide); assay type: functional; procedure, shortened: as §4
Mus musculus [19] = species on record: Mus musculus; assay: Percent increase in life span when given at a dose in P388 leukemia cells of mice (Positive control for compound 44); assay type: functional; procedure, shortened: as §4

Row | Compound | IC50 (WiDr [1]) [nM] | IC50 (UACC-375) [nM] | IC50 (A549) [nM] | IC50 (L1210 [2]) [nM] | IC50 (OVCAR-3 [3]) [nM] | IC50 (MCF7 [4]) [nM] | IC50 (L1210 [7]) [nM] | IC50 (MCF7 [8]) [nM] | IC50 (WiDr [9]) [nM] | IC50 (Rattus norvegicus) [nM] | IC50 (MCF7 [5]) [nM] | Toxicity ratio [6] | also measured
1 | Cc1ccc2cc3ccccc3c3c2c1C(=O)N(CCN(C)C)C3=O | 120 | 176 | 34 | 54 | 122 | – | – | – | – | 1360 | 140 | 12 | IC50 (L1210 [10]): 68 nM; IC50 (MCF7 [11]): 390 nM; IC50 (MCF7 [12]): 330 nM; IC50 (WiDr [13]): 60 nM
2 | CC(=O)Nc1cccc2c3c4c(cccc4cc12)C(=O)N(CCN(C)C)C3=O | – | – | – | – | – | – | – | – | – | – | – | – | ILS [14]: 109%
3 | CN(C)CCN1C(=O)c2cccc3cc4ccccc4c(c23)C1=O [AZONAFIDE] | – | – | – | – | – | – | – | – | – | 1980 | – | 44 | ILS (Mus musculus [15]): 79%
4 | CN(C)CCN1C(=O)c2c(Cl)ccc3cc4ccccc4c(c23)C1=O | – | 332 | 12 | 10 | – | – | – | 50 | – | 900 | 60 | 5.2 | IC50 (L1210 [10]): 15 nM; IC50 (OVCAR-3 [16]): 180 nM; IC50 (WiDr (Homo sapiens)): 90 nM; IC50 (WiDr [17]): 190 nM; IC50 (MCF7 [12]): 85 nM
5 | CN(C)CCN1C(=O)c2cccc3cc4ccc([N+](=O)[O-])cc4c(c23)C1=O | 74 | 18 | 2.5 | 25 | 23 | 8.7 | 25 | 13 | 9.5 | 801 | 14 | 36 | –
6 | CN(C)CCN1C(=O)c2cccc3cc4ccc(F)cc4c(c23)C1=O | 13 | 16 | 4.8 | 8.1 | 6.7 | 25 | – | 15 | 17 | 456 | 12 | 45.6 | –
7 | CN(C)CCN1C(=O)c2cccc3cc4ccc(I)cc4c(c23)C1=O | 130 | 624 | 31 | 312 | 176 | 59 | 52 | 42 | 40 | 4790 | 49 | 13 | –
8 | CN(C)CCN1C(=O)c2cccc3cc4ccc(NC(=O)C(C)(C)C)cc4c(c23)C1=O | – | – | – | – | – | – | – | – | – | – | – | – | ILS [14]: 105%
9 | CN(C)CCN1C(=O)c2cccc3cc4ccc(-c5ccccc5)cc4c(c23)C1=O | 320 | 1860 | 120 | 70 | 348 | 190 | 128 | 70 | 180 | – | 33 | – | –
10 | CN(C)CCN1C(=O)c2cccc3cc(N)cc(c23)C1=O [AMONAFIDE] | 2200 | – | 1100 | – | – | 1800 | – | 1100 | 1100 | 48400 | 1200 | 30 | ILS (Mus musculus [15]): 88%
11 | COc1ccc2c3c4c(cccc4cc2c1)C(=O)N(CCN(C)C)C3=O | 130 | 163 | 27 | 54 | 543 | 120 | 54 | 73 | 65 | – | 95 | <10.3 | Cardiotoxicity (Rattus norvegicus): < 2600
12 | COc1cccc2c1C(=O)c1c(O)c3c(c(O)c1C2=O)C[C@@](O)(C(=O)CO)C[C@@H]3O[C@H]1C[C@H](N)[C@H](O)[C@H](C)O1 [DOXORUBICIN] | – | – | – | – | – | – | – | – | – | 10200 | – | – | ILS (Mus musculus [18]): 113%; ILS (Mus musculus [19]): 72%
13 | O=C1c2c(O)ccc(O)c2C(=O)c2c(NCCNCCO)ccc(NCCNCCO)c21 [MITOXANTRONE] | – | – | – | – | – | – | – | – | – | 7740 | – | 368 | ILS (Mus musculus [15]): 200%

The remaining molecules from weak to strong by IC50 (UACC-375), led by results:

Row | IC50 (WiDr [1]) [nM] | IC50 (UACC-375) [nM] | IC50 (A549) [nM] | IC50 (L1210 [2]) [nM] | IC50 (OVCAR-3 [3]) [nM] | IC50 (MCF7 [4]) [nM] | IC50 (L1210 [7]) [nM] | IC50 (MCF7 [8]) [nM] | IC50 (WiDr [9]) [nM] | Compound | IC50 (Rattus norvegicus) [nM] | IC50 (MCF7 [5]) [nM] | Toxicity ratio [6] | also measured
14 | 1000 | 2060 | 61 | 1780 | 9000 | 710 | 617 | 340 | 390 | CN(C)CCN1C(=O)c2cccc3cc4cccc(Cl)c4c(c23)C1=O | 8230 | 120 | 1.9 | –
15 | 240 | 1220 | 1.7 | 189 | 2130 | 35 | 540 | 5.8 | 17 | CN(C)CCN1C(=O)c2cccc3cc4ccc(O)cc4c(c23)C1=O | > 27000 | 17 | >23 | –
16 | 270 | 540 | 40 | 189 | 1890 | 200 | 189 | 81 | 100 | CN(C)CCN1C(=O)c2cccc3cc4cccc(O)c4c(c23)C1=O | 15400 | 80 | 18 | –
17 | 680 | 390 | 78 | 210 | 715 | 530 | 245 | 190 | 400 | CN(C)CCNc1ccc2cc3ccccc3c3c2c1C(=O)N(CCN(C)C)C3=O | 734 | 230 | 1.7 | –
18 | 900 | 270 | 60 | 108 | 216 | 230 | 67 | 83 | 130 | CN(C)CCN1C(=O)c2cccc3cc4c(O)cccc4c(c23)C1=O | 2950 | 120 | 15 | –
19 | 900 | 182 | 81 | 70 | 507 | 690 | 179 | 350 | 660 | COc1ccc2cc3ccccc3c3c2c1C(=O)N(CCN(C)C)C3=O | – | 520 | – | –
20 | 140 | 90 | 9.9 | 7.7 | 231 | 71 | 7.7 | 49 | 100 | CN(C)CCN1C(=O)c2cccc3cc4cc(Cl)ccc4c(c23)C1=O | 1540 | 68 | 14 | –
21 | 120 | 81 | 14 | 41 | 68 | 140 | 54 | 110 | 120 | Cc1ccc2cc3cccc4c3c(c2c1)C(=O)N(CCN(C)C)C4=O | 1000 | 90 | 16 | –
22 | 85 | 64 | 8.2 | 5.1 | 64 | 8 | 7.7 | 58 | 17 | CN(C)CCN1C(=O)c2cccc3cc4ccc(Cl)cc4c(c23)C1=O | 771 | 48 | 18 | –
23 | 61 | 52 | 31 | 21 | 78 | 52 | 52 | 38 | 40 | COc1ccc2cc3cccc4c3c(c2c1)C(=O)N(CCN(C)C)C4=O | 9100 | 41 | 182 | –
24 | 30 | 52 | 4.8 | 13 | 52 | 67 | 18 | 120 | 9 | COc1cccc2c3c4c(cccc4cc12)C(=O)N(CCN(C)C)C3=O | 806 | 5.4 | 21 | –
25 | 64 | 44 | 31 | 5.8 | 102 | 50 | 14.6 | 49 | 51 | CNCCN1C(=O)c2cccc3cc4ccc(Cl)cc4c(c23)C1=O | 1430 | 42 | 28 | –
26 | 16 | 10 | 2.2 | 15 | 12 | 20 | 13 | 13 | 11 | CN(C)CCN1C(=O)c2cccc3cc4ccc(C#N)cc4c(c23)C1=O | 105 | 12 | 9 | –
